LEDGF integ inh: blockers of LEDGF/p75-dependent integrase strand transfer – biochemical, TR-FRET, high throughput, primary screen | HIV-1 integrase (with human LEDGF/p75) | TR-FRET IN-LEDGF/p75 DNA integration, Eu/Cy5 | inhibition, % at 3.7 µM | 0.64% of 370,000 active;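 active = inhibition above the screen-wide mean plus 3 SD, cut at about 13% in these data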;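 note: signal is the Cy5 over europium emission ratio at 671 and 618 nm; 0% = plate median of compound wells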
SIAE inh: human SIAE inhibitors, primary screen, biochemical, fluorescence polarization, FP-Rh probe, 1536-well HTS. Sialate O-acetylesterase (Homo sapiens), Q9HAT2. SIAE FP-Rh probe binding. inhibition, % at 9.66 µM. 0.69% of 370,000 active;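 active = inhibition above a cutoff: mean of compounds within the control limits plus 3 SD of those, cut at about 17% in these data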;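 note: 0% = plate median of compound wells and 100% = probe without SIAE protein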
MBD2 DNA inh: inhibitors of MBD2 binding to methylated DNA, primary screen, biochemical, TR-FRET, DNA-binding domain, human; Methyl-CpG-binding domain protein 2 (Homo sapiens), Q9UBB5; MBD2 binding to methylated oligonucleotide; inhibition, % at 4.4 µM; 0.31% of 370,000 active; in the data active = inhibition above about 13%
Target sequence (Q9UBB5 whole entry, looked up, the tested form may be a part): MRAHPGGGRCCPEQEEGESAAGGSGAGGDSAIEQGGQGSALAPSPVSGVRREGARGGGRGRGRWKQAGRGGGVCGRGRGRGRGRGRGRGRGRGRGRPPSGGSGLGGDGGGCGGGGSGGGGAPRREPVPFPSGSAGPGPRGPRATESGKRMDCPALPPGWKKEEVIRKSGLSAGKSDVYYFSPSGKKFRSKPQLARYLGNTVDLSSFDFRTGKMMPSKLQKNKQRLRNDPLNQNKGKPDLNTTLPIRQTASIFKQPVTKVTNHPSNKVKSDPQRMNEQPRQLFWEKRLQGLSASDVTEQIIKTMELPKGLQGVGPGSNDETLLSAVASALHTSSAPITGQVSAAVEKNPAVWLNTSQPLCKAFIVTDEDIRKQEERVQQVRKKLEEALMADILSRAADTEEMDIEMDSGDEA
TDP2 inh: human TDP2 enzyme inhibitors, primary screen, biochemical, epi absorbance, recombinant enzyme. Tyrosyl-DNA phosphodiesterase 2 (Homo sapiens), O95551. inhibition, % at 12.8 µM. T5PNP hydrolysis, p-nitrophenol absorbance 415 nm. 0.34% of 370,000 active;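 active = inhibition above the mean of all tested compounds plus 3 SD, set per campaign, cut at about 25% in these data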;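 note: 0% = DMSO with enzyme and 100% = buffer with substrate but no TDP2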
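Incubation: 2 h at 37 °C; Test system: recombinant human TDP2; Quantity: enzyme 120 nM; Read-out basis: percent inhibition; Medium: 50 mM Tris-HCl pH 7.5 with Mg2+, KCl, DTT, BSA; Repeats: single replicate; Compound: 12.8 µM single point, 1% DMSO; Signal: epi absorbance; Reagent: 5 mM T5PNP chromogenic substrate; Benchmarks: no-enzyme high, DMSO-plus-enzyme low.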
PRMT1 inh: PRMT1 methyltransferase inhibitors, primary screen, biochemical, fluorescence polarization; recombinant PRMT1, activity-based probe fluorescence polarization; inhibition, % at 2.79 µM; Protein arginine N-methyltransferase 1 (Homo sapiens), Q99873; 1.3% of 370,000 active;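 active = inhibition above about 21% made by adding two undisclosed values, limit read from the data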
UHRF1 MBD2 ctr: UHRF1 methylated DNA binding inhibitors, primary screen, counter-screen for MBD2 inhibitor project, biochemical, TR-FRET, human UHRF1, single concentration; E3 ubiquitin-protein ligase UHRF1 (Homo sapiens), Q96T88; UHRF1 binding to methylated oligo; inhibition, % at 4.4 µM; 0.75% of 370,000 active; AID 687016, 2013; in the data active = inhibition above about 21%;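 note: UHRF1 SRA domain binding a hemimethylated CpG hairpin DNA probe; 0% = median of test compound wells and 100% = reference inhibitor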
IN multimer up: HIV-1 IN multimer formation enhancers, counter-screen for LEDGF/p75 integration inhibitor project, biochemical, TR-FRET | shares compounds with LEDGF integ inh | TR-FRET HIV-1 integrase multimerization | activation, % at 7.7 µM | 17% of 2,000 active | AID 1053131, 2014; in the data active = activation above about 8.9%
TR-FRET interf: TR-FRET optical interference artefacts, confirmation, artefact control for LEDGF/p75-dependent integration inhibitor project, biochemical, HIV-1 IN multimerization; shares compounds with LEDGF integ inh; TR-FRET optical interference counterscreen; inhibition, % at 7.7 µM; 2,000 tested, under 10 active; AID 1053135, 2014;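 active = inhibition above the mean over all tested compounds plus 3 SD, which no compound reached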;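 note: 0% = integrase with antibodies and DMSO and 100% = antibodies without integrase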
LEDGF integ conf: inhibitors of HIV-1 IN-LEDGF/p75 DNA integration, confirmation, biochemical, TR-FRET. shares compounds with LEDGF integ inh. TR-FRET LEDGF/p75-dependent HIV-1 integration. inhibition, % at 3.7 µM. 36% of 2,000 active. AID 1053136, 2014; in the data active = inhibition above about 14%
* = called active by the depositor; · = no result shown. This is a sample that favours compounds with a hit; in the whole collection about 3.3% have one here.

SMILES	LEDGF integ inh	SIAE inh	MBD2 DNA inh	TDP2 inh	PRMT1 inh	UHRF1 MBD2 ctr	IN multimer up	TR-FRET interf	LEDGF integ conf
Cc1ccc(C)c(OCCC(=O)OCC(=O)c2c(N)n(C)c(=O)n(C)c2=O)c1	24*	3	-1	-3	2	2	-1	4	-2
CC(O)CC(=O)OC[C@]12CC[C@H]3[C@@](C)(CC[C@H]4C(C)(C)CCC[C@]34C)[C@@H]1CC(C1=CC(=O)OC1O)O2 (stereo partly drawn)	23*	-13	1	-1	12	0	0	2	41*
O=C(N/N=C/c1ccc2ncccc2c1)c1cc(-c2cccs2)nc2ccccc12	23*	-70	-2	-4	0	1	0	-1	-2
Cn1c(=O)c2c(nc(SCc3ccc(C(=O)O)cc3)n2C)n(C)c1=O	14*	1	-4	-6	-3	0	-3	13	8
Cc1cccc2cc(CN(Cc3ccc(F)cc3)C(=O)N3CCOCC3)c(=O)[nH]c12	14*	-5	2	-3	-2	1	0	-1	-13
C#CCNC(=O)C[C@@H]1C[C@@]2(C(=O)OCC)CCCC=C2N(Cc2ccccc2)C1=O	19*	0	4	2	-4	-1	-2	12	-1
CCc1ccc(Nc2n[n+](C)c(-c3ccncc3)s2)cc1	42*	8	-2	-2	4	-2	0	2	-6
Cc1cc(C)cc(OCC(C)CN2CCC(C(O)(c3ccccc3)c3ccccc3)CC2)c1 (stereo not drawn)	-5	-4	-1	-11	2	-2	·	·	·
Cc1cccc(C)c1OCC(=O)N=Nc1c(O)[nH]c2ccc(Br)cc12	2	-2	-5	-4	-3	2	·	·	·
CCOC(=O)[C@]12CCCC=C1N(CCc1ccc(Cl)cc1)C(=O)[C@@H]2CC(=O)NCCC(C)C	1	2	-7	9	2	0	·	·	·
Cc1cccc(-c2ccc3[nH]c4c(c3c2)CCN2C[C@@H]([C@H](C)OC(=O)Nc3ccccc3C)[C@@H](N(C)C(=O)Nc3ccccc3C)C[C@@H]42)c1	56*	-6	2	-1	-1	0	2	-5	-5
O=C(CCc1ccccc1)N[C@H]1[C@H](OCc2ccccc2)CCC[C@@]12C(=O)N(Cc1ccccc1)c1ccc(-c3cnccn3)cc12	-1	-13	2	7	-1	1	·	·	·
COc1ccc(-c2nc3c(C(=O)NCCN(C)C)cccc3c3ccccc23)cc1	-7	-2	13	-1	6	-14	·	·	·
Cc1ccc(Cn2c(=O)n(Cc3ccc(C(=O)NCC4COC4)cc3)c(=O)c3ccccc32)cc1	4	-8	1	4	1	0	·	·	·
COC(=O)[C@]12C[C@H](CC(=O)NCC34CC5CC(CC(C5)C3)C4)C(=O)N(Cc3ccc(Cl)cc3Cl)C1=C[C@H](C(C)(C)C)O[C@@H]2C	-3	8	-2	4	-6	-1	·	·	·
O=c1c(O)c(-c2ccc(O)c(O)c2)oc2cc(O)ccc12	79*	0	0	3	4	0	39*	-198	92*
CSc1ccc(CN(C)CC(=O)Nc2ccccc2C(=O)NC2CC2)cc1	-3	5	-2	4	0	-2	·	·	·
O=C(CSc1ccccc1)Nc1cccc(NC(=O)c2ccco2)c1	16*	-5	6	-5	-1	0	1	-5	-9
O=C(CSCc1c(F)cccc1Cl)NCCSCc1ccco1	2	1	-5	17	4	0	·	·	·
COc1ccc(N(CC(=O)Nc2cccc(N(C)S(C)(=O)=O)c2)S(=O)(=O)c2ccccc2)cc1Cl	44*	-15	-4	-1	4	-2	2	-8	-3
CC(=O)N1N=C(c2ccco2)CC1c1cccs1 (stereo not drawn)	-2	0	-5	-5	-4	-2	·	·	·
O=C(O)CCCCC1SCC2NC(=O)NC21 (stereo not drawn)	70*	-2	4	5	6	-2	-2	9	63*
CC1Cc2ccccc2N1C(=O)CSCC(=O)O (stereo not drawn)	16*	0	0	-2	-1	0	1	-4	-3
CC(C)CC(C(=O)Nc1oc(-c2ccco2)c(-c2ccco2)c1C#N)N1C(=O)c2ccccc2C1=O (stereo not drawn)	17*	-8	4	1	25*	-1	2	-9	9
COP(=O)(OC)C(=NNS(=O)(=O)c1ccc(C)cc1)c1ccccc1	27*	-1	6	-1	13	2	-1	5	0
SMILES	LEDGF integ inh	SIAE inh	MBD2 DNA inh	TDP2 inh	PRMT1 inh	UHRF1 MBD2 ctr	IN multimer up	TR-FRET interf	LEDGF integ conf
COC(=O)c1cc(NC(=O)c2ccc(OC)cc2)c(=O)oc1C	4	1	4	-13	1	3	·	·	·
COc1ccc(Cn2cc(COC(=O)N3CCOCC3)nn2)cc1	-2	-3	5	-2	0	3	·	·	·
C[C@@H]1NC(=O)N[C@@H]1CCCCCC(=O)O	82*	-1	-5	1	-1	-2	-1	5	74*
O=C(NCC(c1ccccc1)c1ccccc1)[C@H](Cc1c[nH]c2ccccc12)NC1(C(=O)NC2CCCCC2)CCCC1	-1	4	2	2	3	2	·	·	·
COc1ccc(CCC(=O)NNC(=O)Nc2ccc(OC)c(OC)c2)cc1	-3	-6	9	1	6	4	·	·	·
COc1ccc(/C=N/n2c(N)nc3ccccc32)cc1OC	24*	-7	7	-4	1	9	0	1	-7
CCOC(=O)CC[C@@H]1CC[C@]2(CCCN(C(=O)C(C)(C)C)C2)O1	2	-3	-5	0	-4	1	·	·	·
Cc1ccc(OCC(=O)Nc2ccc(F)cc2)cc1C	20*	5	4	7	-3	-3	0	-2	-15
O=C(Nc1cccc(F)c1)OCCCN1CCC2(CCC(c3ccccc3)CC2)C1 (stereo not drawn)	0	0	3	-2	-3	0	·	·	·

Assay outcomes deposited in PubChem by The Scripps Research Institute Molecular Screening Center.
